PostGolgi ctrl – growth of the yeast control strain, post-Golgi counter-screen. efflux-deficient yeast background strain, growth absorbance A615, 16 h. inhibition, % at 10 µM. 98,000 compounds, 5% hits. AID 738
E coli WT exp – growth inhibitors of E. coli BW25113 wild type | OD600 absorbance | growth inhibition, % at 100 µM | 98,000 compounds, 0.15% hits | AID 710;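 active = growth inhibition above about 50% at one test dose, limit read from the data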;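 note: growth measured after 20 h incubation at 37 °C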
tolC growth inh – growth inhibitors of E. coli BW25113 tolC mutant; OD615; AID 573; growth inhibition, % at 10 µM (by protocol); 65,000 compounds, 2.2% hits;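 active = growth inhibition at or above a cutoff equal to the mean over every tested compound plus 3 SD, cut at about 60% in these data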;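 note: growth measured after 20 h incubation at 37 °C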
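Assay system: tolC-deleted E. coli BW25113. Medium: kanamycin-containing LB broth (50 µg/mL). Dosing: 10 µM final, single dose. Timing: bacterial growth with compound for 20 h at 37 °C. Detection: A615 absorbance measurement. Read-out basis: growth inhibition in percent.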
PostGolgi yeast – growth inhibition of a yeast mutant, post-Golgi transport screen; post-Golgi transport phenotypic cell assay; inhibition, % at 10 µM; 98,000 compounds, 0.9% hits;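 note: yeast cells grown in 1536-well plates; yeast grown about 18 h at 30C before absorbance read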
Cav3 T inh – human Cav3.2 channel inhibition, primary screen; O95180; Cav3.2-expressing cells, Fluo-4 calcium fluorescence FDSS; stronger effect = lower value; B-score at 10 µM; 100,000 compounds, 4% hits; AID 449739;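 active = single-dose well whose peak fluorescence ratio is a statistical outlier from its plate by either plate-standardised score or position-corrected B-score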
The depositor's hits bear a star; . = not tested or not shown. Compounds with a hit are over-represented: about 8.4% of the library has one in this group of screens. Cut-off read from the data, not from the text of the source, unless noted: active = inhibition above about 30%; inactive = the rest.

SMILES	PostGolgi ctrl	E coli WT exp	tolC growth inh	PostGolgi yeast	Cav3 T inh
Cn1c(N2CCN(c3ccccn3)CC2)nc2c1c(=O)n(Cc1ccc(Cl)cc1)c(=O)n2C	14.7	-14.0	5.9	-5.6	-3.3*
O=C(NC(=S)N1CCN(c2c(Cl)cccc2[N+](=O)[O-])CC1)c1cccs1	-9.5	-3.0	.	-0.2	-4.25*
Cc1nn(Cc2cccc(C(=O)NC34CC5CC(CC(C5)C3)C4)c2)c(C)c1Br	.	.	.	.	-6.37*
CCc1noc(C)c1C(=O)Nc1sc(C(=O)N(C)C)c(C)c1C(=O)OC	2.8	-4.0	17.4	-4.9	0.299
N#CCn1c(C2CCCCC2)nc2ccccc2c1=O	1.5	11.0	17.4	-14.1	-0.202
O=c1c2cc(N3CCOCC3)ccc2[nH]c(=S)n1Cc1ccc(Cl)cc1	39.9*	-2.0	.	0.6	-1.12
CC(C)OC(=O)CSc1nnc(CNc2cccc(Cl)c2)n1C	.	.	.	.	0.619
CN(Cc1ccccc1)C(=O)c1cccc(N2C(=O)NC3CC2(C)Oc2ccccc23)c1 (stereo not drawn)	-4.2	9.0	.	0.7	-1.26
C=CCn1c(SCC(=O)c2cc(C)n(CCOC)c2C)nc2sc(C)c(C)c2c1=O	4.0	-6.0	.	-3.4	0.927
O=C(C1CCCCC1)N1CCC(c2nc3c(nnn3Cc3c(F)cccc3Cl)c(=O)[nH]2)CC1	.	.	89.2*	.	1.25
COc1ccc(NC(=O)N(Cc2cc3cc(OC)ccc3[nH]c2=O)CC2CCCO2)cc1 (stereo not drawn)	36.5*	3.0	-0.6	0.2	0.188
Cc1cc(S(=O)(=O)N2CCN(c3c(C)cccc3C)CC2)ccc1F	14.1	-23.0	47.5	5.9	-4.25
CCOC(=O)C(Sc1cc(C)nc(N)n1)C(C)=O (stereo not drawn)	8.4	-1.0	.	1.4	0.821
O=C(NC1CCCCC1)c1ccc(S(=O)(=O)NCc2cccnc2)cc1	-6.8	2.0	-18.6	8.1	0.513
O=C(CN1C(=O)C2C3C=CC(C3)C2C1=O)Nc1nc(SCc2ccc(Cl)cc2)n[nH]1 (stereo not drawn)	8.2	11.0	20.1	4.2	-8.29*
COc1cc(S(=O)(=O)NC2CCCC2)ccc1Cl	8.3	6.0	6.8	1.4	-1.5
Cc1ccc2cc(C(c3nnnn3C3CCCC3)N3CCN(c4ccccc4)CC3)c(=O)[nH]c2c1 (stereo not drawn)	14.4	-10.0	17.1	5.0	-6.07*
O=C(Nc1ccc(F)cc1)N1CCC(c2nc3c(nnn3Cc3cccc(Cl)c3)c(=O)[nH]2)CC1	12.7	-1.0	100.0*	-0.2	-0.533
Cc1c(NC(=O)CSc2nnc3sc4ccccc4n23)c(=O)n(-c2ccccc2)n1C	2.0	2.0	-12.3	5.6	-2.18
Cc1ccc(S(=O)(=O)Nc2cc(C)c(O)c(S(=O)(=O)c3ccc(C)cc3)c2)cc1	16.7	-3.0	.	2.4	-3.65*
CSc1nc(N)nc(SCC(=O)C23CC4CC(CC(C4)C2)C3)c1C#N	60.1*	-11.0	11.4	12.2	-2.32
CCOc1ccc(S(=O)(=O)NCCC(=O)OC(C)C(=O)N2CCc3ccccc32)cc1 (stereo not drawn)	5.5	-10.0	19.6	2.6	-4.62*
CCOC(=O)C1=C(N)OC2=C(C(=O)CC(C)(C)C2)C1C1CCCCC1 (stereo not drawn)	20.8	-3.0	40.3	4.2	-9.01*
CCC(C)(C)n1nnnc1C(c1ccc2ncccc2c1)N1CCN(c2nc3ccccc3s2)CC1 (stereo not drawn)	33.7*	-14.0	34.1	-1.7	-3.31
COc1ccc(N(CC(=O)NCc2cccs2)S(=O)(=O)c2c(C)n[nH]c2C)cc1	0.0	3.0	-8.0	-1.8	-0.481
SMILES	PostGolgi ctrl	E coli WT exp	tolC growth inh	PostGolgi yeast	Cav3 T inh
CCc1cccc(NC(=O)Cn2ncn3c(cc4ccccc43)c2=O)c1	-6.4	-21.0	0.8	-8.3	-0.559
CCCCSCCCNC(=O)Nc1cccc(OC)c1	4.6	12.0	10.8	36.5*	-2.26
Cc1cc(C)n2nc[n+](C)c2n1	1.3	-4.0	-6.7	24.5	0.127
CCOC(=O)c1c(C)n(C)c2ccc(OCC(O)CN3CCC(C)CC3)cc12 (stereo not drawn)	5.2	-2.0	-9.0	-6.0	-5.29*
CCCNC(=O)c1cccc(Cn2nc(C)c(Br)c2C)c1	7.3	12.0	22.7	-5.1	-0.138
Cc1ncsc1CCOC(=O)C12CC3CC(CC(C3)C1)C2	46.4*	12.0	.	-2.6	-1.52
Cc1ccc(N(CC(=O)NC2CC3CCC2C3)S(C)(=O)=O)cc1C (stereo not drawn)	7.9	3.0	4.2	-3.8	-0.631
C=CCn1c(CSCc2ccc(Cl)cc2)nnc1SCC(=O)NCc1ccccc1	15.6	-15.0	.	11.0	-6.56*
O=C(NCc1cccc(C(F)(F)F)c1)C1CC(c2ccc(C(F)(F)F)cc2)=NO1 (stereo not drawn)	.	.	.	.	-1.74
CCC(CC)C(=O)Nc1ccc(Cl)c(Cl)c1	7.5	13.0	.	17.1	-5.17*
O=C(NCC1CCCO1)C1CCC(CNS(=O)(=O)c2ccccc2)CC1 (stereo not drawn)	0.5	0.0	-5.6	-7.8	0.197
COc1cc(NC(=O)c2cccs2)c(C(=O)OCC(=O)NC(C)c2ccccc2)cc1OC (stereo not drawn)	30.3*	-9.0	.	6.0	-1.71
O=C(CSc1nnc(-c2ccco2)n1Cc1ccccc1)OC1CCCCC1	20.7	-2.0	53.4	-4.0	-6.23*
COc1ccc(S(=O)(=O)Nc2ccc(O)c(Sc3ncn[nH]3)c2)cc1	.	.	.	.	-0.322
Cc1c(C#N)c(N=CN(C)C)c(C(=O)c2ccccc2)n1-c1ccc(Br)cc1	43.1*	-6.0	.	-3.3	-0.294
O=C(CSc1nnc2scc(-c3ccccc3)n12)Nc1nsc(-c2ccccc2)n1	10.7	-9.0	62.5*	6.7	-0.829
CC(=O)NC(C)C(=O)OCc1ccc(Cl)cc1Cl (stereo not drawn)	3.2	-11.0	-1.3	-6.1	1.08
CCC(C)(C)n1nnnc1C(c1ccc(C)cc1)N(Cc1ccco1)Cc1cccs1 (stereo not drawn)	17.0	-13.0	.	-2.7	-5.77*
CCCC1C(C#N)=C(N)Oc2n[nH]c(C(C)(C)C)c21 (stereo not drawn)	26.4	4.0	13.0	-1.4	-1.81
COc1cccc(C(=O)N2CCN(C3CCC(c4ccccc4)CC3)CC2)c1OC (stereo not drawn)	54.4*	14.0	14.1	93.6*	.
S=c1[nH]nc(C2CCCCC2)n1/N=C/c1cccs1	21.5	-4.0	.	2.0	.
CC(=O)N(/N=C1\Sc2ccccc2C1=O)c1ccc(C)cc1C	48.4*	-4.0	.	-6.7	-1.38
CCCC(c1nnnn1CC1CCCO1)N1CCN(c2nc3ccccc3s2)CC1 (stereo not drawn)	.	.	.	.	-0.622
COc1c(N)c2ccccc2[nH]c1=O	4.3	4.0	-13.4	14.1	.
O=C(CSc1nc2ccccc2s1)Nc1ncccn1	-4.2	1.0	.	10.5	0.34
COc1ccc(Cl)cc1CN1CCN(c2nc(C)cc(C)c2C#N)CC1	13.2	1.0	96.9*	-13.7	-0.218
Cn1nnnc1SCC(=O)NC1CCCCC1	2.1	0.0	-6.2	-6.0	-0.595
COC(=O)C1=C(C(=O)OC)[C@@H]2N(C)c3ccc(OC)cc3[C@@]23C[C@@H](C(=O)OC)N(C(=O)c2ccco2)C3=N1	.	.	.	.	-0.102
O=C(COC(=O)C(Cc1ccccc1)NC(=O)c1ccco1)NC1CC1 (stereo not drawn)	7.7	6.0	.	7.6	1.55
